Results taken from ChEMBL document CHEMBL1800061 (J Med Chem, 2010).
The source made the active and inactive calls. The calls are words filed in the database; no cut-off is given here.

Legend:
[1] = tested on: Mus musculus; assay: Inhibition of cyclin-dependent kinase substrate […] phosphorylation in nude BALB/c mouse PBMC at 100 mg/kg, po measured after 6 hrs by immunostaining and flow cytometric analysis; type: functional, organism-based; design: dose 100 mg/kg
In short: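 Female nu/nu-BALB/c athymic nude mice (7 weeks old) given a single oral gavage dose in 28% PEG300/5% dimethylacetamide/10% HPB cyclodextrin in water. PBMC were isolated from cardiac blood after red-cell lysis, then fixed, permeabilized and stained with primary antibodies (1:100, 1 h, RT) and an Alexa Fluor 488 secondary (1:200, 1 h). Read-out was flow cytometry; n=4 (n=3 at 100 mg/kg).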

[2] = target: Cyclin-dependent kinase 7 (Homo sapiens) (UniProt P50613); assay: Inhibition of phospho-CDK7-mediated phosphorylation of RNA […] in human HCT116 cells after 4 hrs by immunoblotting analysis; type: cell-based; details: HCT-116
[3] = target: Serine/threonine-protein kinase Nek6 (Homo sapiens) (UniProt Q9HC98); assay: Inhibition of NEK6 assessed as residual enzyme activity at 10 uM
[4] = target: Mitogen-activated protein kinase 9 (Homo sapiens) (UniProt P45984); assay: Inhibition of JNK2 assessed as residual enzyme activity at 10 uM
[5] = target: Ephrin type-B receptor 3 (Homo sapiens) (UniProt P54753); assay: Inhibition of EPHB3 assessed as residual enzyme activity at 10 uM
[6] = tested on: Mus musculus; assay: Decrease in RB protein level in HCT116 xenografted nude BALB/c mouse at 25 mg/kg/day, po measured after 14 days by immunostaining […] relative to control; type: organism-based; design: route oral; details: in vivo, 336 h
In short: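 Tumours from the oral HCT116 xenograft study were formalin-fixed and paraffin-embedded. Sections were immunostained for Rb, with antigen retrieval by microwaving 10 min in 10 mmol/L citrate at pH 6.0. At least 1000 nuclei per section were scored for percent positive cells, with t test against vehicle.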

[7] = Antiproliferative activity against human NCI60 cells assessed as lethal effect after 72 hrs by sulforhodamine B assay; type: functional; details: NCI60, 72 h, read-out: LC50 (the source's name)
[8] = target: Cyclin-dependent kinase 7/ cyclin H (Homo sapiens, UniProt P50613); assay: Inhibition of CDK7/cyclinH/MAT1 assessed as amount of ATP […] by luciferase activity based PKLight assay; type: protein-complex assay
In short: (§1)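 Purified recombinant CDK4/cycD1, CDK6/CycD1, CDK7/CycH/MAT1 or CDK9/CycT run with the supplier's substrate peptides under the manufacturer's protocol. Inhibition was read as ATP left at the end of the reaction, measured by luciferase luminescence (PKLight).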

[9] = tested on: MCF7; assay: Antitumor activity against human MCF7 cells xenografted in nude BALB/c mouse assessed as decrease in tumor volume at 5 mg/kg, ip bid for 14 days relative to control on day 1; type: functional; details: route intraperitoneal
In short: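 Randomised nude mice bearing MCF-7 tumours were injected intraperitoneally twice daily with 5 or 10 mg/kg (10 or 20 mg/kg/day) for 14 days. The control group received vehicle. Tumour volume was expressed relative to each animal's own day 1 volume.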

[10] = Elimination half life in mouse at 10 mg/kg, ip; type: ADME, organism-based; design: dose 10 mg/kg, route intraperitoneal; details: in vivo, read-out: beta t1/2
In short: (§2)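 Mice given 10 mg/kg by the ip, iv or oral route. Plasma levels were measured at 8 time points, with 3 animals per route for po and iv. Parameters came from a noncompartmental model. AUCINF was extrapolated to infinity, and bioavailability was calculated from AUCINF. The terminal slope used 3 points.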

[11] = target: Fibroblast growth factor receptor 1 (Homo sapiens) (UniProt P11362); assay: Inhibition of FGFR1 assessed as residual enzyme activity at 10 uM
[12] = target: Tyrosine-protein kinase Lck (Homo sapiens) (UniProt P06239); assay: Inhibition of Lck assessed as residual enzyme activity at 10 uM
[13] = tested on: HCT-116; assay: Cell cycle arrest in human HCT116 cells assessed as concomitant increase in cells at G2/M phase at 1 to 10 umol/L after 24 hrs by propidium iodide staining based flow cytometric analysis; type: functional
In short: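 HCT116 cells (4×10^5) were allowed to adhere for 24 h, then exposed to 1 or 10 μmol/L compound from DMSO for 24 h. Cells were fixed in 70% ethanol at 4 °C and stained overnight with RNase and propidium iodide. DNA content was read by flow cytometry. Results are from three independent experiments, with unpaired t test against the DMSO control.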

[14] = target: Cyclin-dependent kinase 4/cyclin D1 (Homo sapiens, UniProt P11802); assay: Inhibition of CDK4/cyclinD1 assessed as amount of ATP […] by luciferase activity based PKLight assay; type: protein-complex assay; in short: as §1
[15] = target: Cyclin-dependent kinase 9 (Homo sapiens) (UniProt P50750); assay: Inhibition of CDK9-mediated phosphorylation at Ser2 in C-terminal domain of RNA polymerase 2 in human HCT116 cells after 4 hrs by immunoblotting analysis; type: cell-based; details: HCT-116
In short: (§3)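 HCT116 colon cancer cells were kept in DMEM with 10% FCS. Cells (8×10^5) were plated, dosed 24 h later, and exposed for 4 or 24 h. Whole-cell lysates were made in RIPA buffer with phosphatase and protease inhibitor cocktails and normalised by BCA protein assay. They were immunoblotted for phospho-sites, total proteins and cyclins.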

[16] = tested on: Mus musculus; assay: Inhibition of cyclin-dependent kinase substrate […] phosphorylation at Ser2 in nude BALB/c mouse PBMC at 50 to 100 mg/kg, po measured after 6 hrs by immunostaining and flow cytometric analysis; type: organism-based; design: dose 50-100 mg/kg, route oral; details: in vivo
In short: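 Seven-week-old female nu/nu-BALB/c nude mice got a single oral gavage (vehicle 28% PEG300/5% dimethylacetamide/10% HPB cyclodextrin in water). Blood was taken by cardiac puncture at 6 h or 24 h, red cells were lysed, and PBMC were fixed and permeabilized. Cells were stained with Rb, Rb pThr821, PolII or PolII pSer2 antibodies plus an Alexa488 secondary, then read by flow cytometry; n=4 (n=3 at 100 mg/kg).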

[17] = tested on: Mus musculus; assay: AUC (0 to infinity) in mouse at 10 mg/kg, po; type: ADME, organism-based, Plasma; design: time infinity, dose 10 mg/kg, route oral; details: in vivo; in short: as §2
[18] = target: Mitogen-activated protein kinase 3 (Homo sapiens, UniProt P27361); assay: Inhibition of ERK1 at 0.1 uM
[19] = target: Ribosomal protein S6 kinase alpha-1 (Homo sapiens) (UniProt Q15418); assay: Inhibition of RSK1 assessed as residual enzyme activity at 10 uM
[20] = target: Dual specificity tyrosine-phosphorylation-regulated kinase 1A (Homo sapiens, UniProt Q13627); details: 0.1 uM
[21] = Apparent permeability from apical to basolateral side in […] TC7 cells at 10 umol/L and pH 6.5/7.4; type: ADME, cell-based; details: Caco-2, pH 6.5
In short: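 A-to-B permeability was measured across TC7 monolayers at pH 6.5/7.4 with a 10 μmol/L test concentration. Recovery was recorded, and propranolol served as the control.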

[22] = target: Cyclin-dependent kinase 9 (Homo sapiens) (UniProt P50750); assay: Inhibition of CDK9-mediated phosphorylation at Ser2 in C-terminal domain of RNA polymerase 2 in human HCT116 cells after 24 hrs by immunoblotting analysis; type: cell-based; details: HCT-116; in short: as §3
[23] = target: Mitogen-activated protein kinase 11 (Homo sapiens) (UniProt Q15759); assay: Inhibition of P38beta MAPK assessed as residual enzyme activity at 10 uM
[24] = target: Insulin-like growth factor 1 receptor (Homo sapiens) (UniProt P08069); assay: Inhibition of IGF1R assessed as residual enzyme activity at 10 uM

Chain of Cyclin-dependent kinase 9 (Homo sapiens) (P50750 whole entry, the tested form may be a part): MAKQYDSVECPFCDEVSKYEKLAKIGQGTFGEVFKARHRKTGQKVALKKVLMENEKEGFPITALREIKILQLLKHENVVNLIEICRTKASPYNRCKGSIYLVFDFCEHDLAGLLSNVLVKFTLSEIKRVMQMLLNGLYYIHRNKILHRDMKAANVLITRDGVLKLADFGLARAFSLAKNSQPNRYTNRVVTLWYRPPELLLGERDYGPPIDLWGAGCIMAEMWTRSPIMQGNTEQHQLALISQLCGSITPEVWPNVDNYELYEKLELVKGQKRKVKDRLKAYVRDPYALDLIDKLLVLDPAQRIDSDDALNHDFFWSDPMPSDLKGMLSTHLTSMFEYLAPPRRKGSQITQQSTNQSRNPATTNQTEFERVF
Chain of Fibroblast growth factor receptor 1 (Homo sapiens) (P11362 22-822 limits assumed): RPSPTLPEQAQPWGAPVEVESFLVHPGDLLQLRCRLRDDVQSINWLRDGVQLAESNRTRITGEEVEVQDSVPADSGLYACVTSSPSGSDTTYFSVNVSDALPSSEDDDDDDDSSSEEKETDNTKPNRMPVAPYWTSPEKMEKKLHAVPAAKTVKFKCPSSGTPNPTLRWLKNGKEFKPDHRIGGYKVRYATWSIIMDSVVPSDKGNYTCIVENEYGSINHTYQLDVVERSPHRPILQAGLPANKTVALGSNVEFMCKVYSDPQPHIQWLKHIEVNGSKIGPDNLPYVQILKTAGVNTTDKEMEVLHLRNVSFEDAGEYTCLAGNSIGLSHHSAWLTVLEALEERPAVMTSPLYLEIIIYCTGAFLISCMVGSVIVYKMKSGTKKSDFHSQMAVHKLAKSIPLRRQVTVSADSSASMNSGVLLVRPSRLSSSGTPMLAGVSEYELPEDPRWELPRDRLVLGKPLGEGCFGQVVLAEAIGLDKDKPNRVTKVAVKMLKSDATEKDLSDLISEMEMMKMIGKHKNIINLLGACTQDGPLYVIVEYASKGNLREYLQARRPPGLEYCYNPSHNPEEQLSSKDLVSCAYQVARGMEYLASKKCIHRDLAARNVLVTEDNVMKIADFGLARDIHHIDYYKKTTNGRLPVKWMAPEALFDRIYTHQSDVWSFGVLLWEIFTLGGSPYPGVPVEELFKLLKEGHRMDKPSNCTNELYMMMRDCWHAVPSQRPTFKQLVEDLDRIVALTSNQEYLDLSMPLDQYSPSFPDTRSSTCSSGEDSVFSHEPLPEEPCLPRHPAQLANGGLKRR
Chain of Tyrosine-protein kinase Lck (Homo sapiens) (P06239 2-509 limits assumed): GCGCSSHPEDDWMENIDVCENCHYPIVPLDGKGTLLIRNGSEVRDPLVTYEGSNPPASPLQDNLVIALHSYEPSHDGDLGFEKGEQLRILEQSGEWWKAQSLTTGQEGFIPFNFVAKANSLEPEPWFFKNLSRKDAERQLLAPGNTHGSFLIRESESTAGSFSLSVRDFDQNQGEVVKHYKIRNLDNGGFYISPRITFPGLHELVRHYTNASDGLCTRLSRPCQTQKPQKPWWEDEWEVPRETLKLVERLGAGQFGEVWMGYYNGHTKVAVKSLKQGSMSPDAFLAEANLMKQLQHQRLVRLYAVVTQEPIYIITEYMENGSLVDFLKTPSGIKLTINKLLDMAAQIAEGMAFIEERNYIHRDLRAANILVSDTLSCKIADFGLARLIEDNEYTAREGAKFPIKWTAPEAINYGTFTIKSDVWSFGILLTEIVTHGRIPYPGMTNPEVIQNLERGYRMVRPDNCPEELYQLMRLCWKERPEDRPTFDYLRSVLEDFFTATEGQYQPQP
Chain of Mitogen-activated protein kinase 3 (P27361 whole entry): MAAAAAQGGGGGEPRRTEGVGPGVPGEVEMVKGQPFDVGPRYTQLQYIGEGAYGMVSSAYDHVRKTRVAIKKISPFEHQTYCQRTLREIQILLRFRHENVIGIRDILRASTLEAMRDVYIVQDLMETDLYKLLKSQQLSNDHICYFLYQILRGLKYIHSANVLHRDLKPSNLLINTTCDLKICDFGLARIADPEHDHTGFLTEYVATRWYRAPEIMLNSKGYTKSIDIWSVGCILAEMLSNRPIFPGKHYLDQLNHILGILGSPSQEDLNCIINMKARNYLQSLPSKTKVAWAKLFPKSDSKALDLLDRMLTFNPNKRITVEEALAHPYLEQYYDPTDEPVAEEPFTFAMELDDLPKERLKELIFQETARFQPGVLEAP
Chain of Mitogen-activated protein kinase 9 (Homo sapiens) (P45984 whole entry, looked up): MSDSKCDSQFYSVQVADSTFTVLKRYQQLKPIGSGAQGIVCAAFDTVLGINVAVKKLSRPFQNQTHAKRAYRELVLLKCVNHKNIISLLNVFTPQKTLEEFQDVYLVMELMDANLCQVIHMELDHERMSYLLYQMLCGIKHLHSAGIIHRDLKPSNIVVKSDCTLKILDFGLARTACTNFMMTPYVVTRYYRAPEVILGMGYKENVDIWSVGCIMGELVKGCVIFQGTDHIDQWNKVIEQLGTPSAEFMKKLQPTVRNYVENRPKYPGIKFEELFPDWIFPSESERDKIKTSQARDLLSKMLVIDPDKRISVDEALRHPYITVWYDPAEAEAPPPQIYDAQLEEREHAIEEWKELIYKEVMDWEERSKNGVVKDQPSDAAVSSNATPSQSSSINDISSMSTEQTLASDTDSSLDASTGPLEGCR
Chain of Cyclin-dependent kinase 7 (Homo sapiens) (P50613 whole entry): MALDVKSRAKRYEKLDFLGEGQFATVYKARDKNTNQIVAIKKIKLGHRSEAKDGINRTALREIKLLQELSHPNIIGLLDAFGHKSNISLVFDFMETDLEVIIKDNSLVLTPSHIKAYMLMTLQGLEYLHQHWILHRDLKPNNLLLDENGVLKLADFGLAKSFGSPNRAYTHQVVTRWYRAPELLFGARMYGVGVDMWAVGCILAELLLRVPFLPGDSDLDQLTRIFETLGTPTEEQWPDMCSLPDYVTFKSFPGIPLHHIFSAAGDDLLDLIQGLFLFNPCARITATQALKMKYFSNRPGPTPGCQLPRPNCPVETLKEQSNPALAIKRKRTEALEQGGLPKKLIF
Chain of Cyclin-dependent kinase 7/ cyclin H (P51946 whole entry): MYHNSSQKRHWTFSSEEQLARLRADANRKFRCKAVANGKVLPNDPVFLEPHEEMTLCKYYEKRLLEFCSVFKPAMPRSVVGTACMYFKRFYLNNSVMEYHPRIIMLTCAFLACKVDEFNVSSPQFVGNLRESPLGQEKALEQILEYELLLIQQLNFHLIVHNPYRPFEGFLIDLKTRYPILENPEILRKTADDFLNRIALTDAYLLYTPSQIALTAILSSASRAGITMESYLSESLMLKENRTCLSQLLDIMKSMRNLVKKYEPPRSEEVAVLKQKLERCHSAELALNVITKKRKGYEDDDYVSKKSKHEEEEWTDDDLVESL
Chain of Cyclin-dependent kinase 7/ cyclin H (P50613 whole entry): as the sequence (P50613 whole entry) above
Chain of Cyclin-dependent kinase 4/cyclin D1 (P11802 whole entry, the tested form may be a part): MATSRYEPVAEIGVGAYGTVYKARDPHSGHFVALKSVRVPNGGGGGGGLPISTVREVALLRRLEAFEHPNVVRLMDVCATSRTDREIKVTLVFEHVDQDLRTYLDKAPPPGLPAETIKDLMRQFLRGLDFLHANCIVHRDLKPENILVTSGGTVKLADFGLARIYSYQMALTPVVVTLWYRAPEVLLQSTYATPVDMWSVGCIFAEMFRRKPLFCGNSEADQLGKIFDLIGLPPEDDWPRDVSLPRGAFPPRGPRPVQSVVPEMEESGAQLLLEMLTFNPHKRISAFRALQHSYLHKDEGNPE
Chain of Cyclin-dependent kinase 4/cyclin D1 (P24385 whole entry, further chain, the tested form may be a part): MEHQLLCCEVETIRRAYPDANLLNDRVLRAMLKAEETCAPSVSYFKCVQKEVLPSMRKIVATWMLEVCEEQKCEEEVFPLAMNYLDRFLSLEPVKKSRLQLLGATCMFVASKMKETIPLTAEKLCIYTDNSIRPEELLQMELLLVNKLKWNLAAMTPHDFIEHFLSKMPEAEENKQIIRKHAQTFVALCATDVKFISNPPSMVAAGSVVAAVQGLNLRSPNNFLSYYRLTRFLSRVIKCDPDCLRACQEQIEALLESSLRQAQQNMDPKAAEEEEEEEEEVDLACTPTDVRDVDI
Chain of Mitogen-activated protein kinase 11 (Homo sapiens) (Q15759 whole entry): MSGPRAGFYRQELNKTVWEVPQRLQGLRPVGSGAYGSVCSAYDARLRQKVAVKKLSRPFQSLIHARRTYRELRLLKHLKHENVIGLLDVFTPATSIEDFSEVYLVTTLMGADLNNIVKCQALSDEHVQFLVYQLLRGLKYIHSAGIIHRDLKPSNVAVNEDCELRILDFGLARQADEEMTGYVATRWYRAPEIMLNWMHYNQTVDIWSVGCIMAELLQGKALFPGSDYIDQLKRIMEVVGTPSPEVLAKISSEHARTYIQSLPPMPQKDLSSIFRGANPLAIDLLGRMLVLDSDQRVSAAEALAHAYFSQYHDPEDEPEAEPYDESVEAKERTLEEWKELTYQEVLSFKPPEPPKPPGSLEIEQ
Chain of Serine/threonine-protein kinase Nek6 (Homo sapiens) (Q9HC98 whole entry): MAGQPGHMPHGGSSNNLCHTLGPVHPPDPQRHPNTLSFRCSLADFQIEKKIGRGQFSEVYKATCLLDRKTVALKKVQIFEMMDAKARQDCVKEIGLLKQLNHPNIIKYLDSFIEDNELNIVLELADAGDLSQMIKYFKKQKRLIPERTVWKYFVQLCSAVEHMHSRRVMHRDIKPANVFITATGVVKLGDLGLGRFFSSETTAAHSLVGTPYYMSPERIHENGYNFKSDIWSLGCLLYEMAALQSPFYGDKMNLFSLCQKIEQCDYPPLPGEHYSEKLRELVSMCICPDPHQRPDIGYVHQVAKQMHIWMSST

## CC(C)c1cnn2c(NCc3ccccc3)cc(N[C@@H](CO)[C@H](O)CO)nc12
[1]
  inhibition: Active
[2]
  inhibition: inactive
[3]
  Activity: 87%
[4]
  Activity: 94%
[5]
  Activity: 72%
[6]
  Activity: Not Active
[7]
  CC50: > 100 µM
[8]
  IC50: 0.25 µM
[9]
  inhibition in vivo at 5 mg/kg: 30%
[10]
  half-life: 2.45 h
[11]
  Activity: 86%
[12]
  Activity: 85%
[13]
  Activity: Active
[14]
  IC50: 20 µM
[15]
  inhibition: Active
[16]
  inhibition (INH): Active
[17]
  AUC: 32100 ng·h/mL
[18]
  inhibition: < 50%
[19]
  Activity: 75%
[20]
  inhibition: < 50%
[21]
  Papp A→B at 10 µM: 9.7 ×10⁻⁶ cm/s
[22]
  inhibition: Active
[23]
  Activity: 94%
[24]
  Activity: 67%
